From ChEMBL document CHEMBL1126152, “Fluoronaphthyridines as antibacterial agents. 4. Synthesis and structure-activity relationships of 5-substituted-6-fluoro-7-(cycloalkylamino)-1,4-dihydro-4-oxo-1,8- naphthyridine-3-carboxylic acids” (J Med Chem, 1992) come the findings set out here.

A short description of series [1]: Solubility was measured at PH - 7.2 buffer.
Series [2] relates to Bacteroides fragilis. Description: In vitro for antibacterial activity against […]. In kind it is functional. The procedure, abridged:
(§1)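 MIC by serial 2-fold broth dilution in nutrient broth with an inoculum of 10^6 CFU/mL. Compound range was 0.0005–250 μg/mL. Plates were incubated 18 h at 37 °C. MIC was taken as the lowest concentration preventing visible growth.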

Series [3] relates to Escherichia coli. Description: Compound was tested for […] against Escherichia coli A 15119 after oral administration of drug in mice. Format: functional. The settings on record: read-out: PD50. Put shortly: (§2)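 Mouse protection test against systemic infection. Compound was dissolved in sterile water and given orally to female OF1-strain Swiss mice weighing 18–25 g, with five mice per group.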

For series [4], the system named is Enterococcus faecalis. Description: In vitro for antibacterial activity against Enterococcus faecalis. Format: functional. Put shortly: as §1
Series [5] concerns Escherichia coli. The series can be described thus: In vitro for antibacterial activity against Escherichia coli. Format: functional. Put shortly:
as §1

The test system of series [6] is Enterobacter cloacae. Description: In vitro for antibacterial activity against Enterobacter cloacae. In kind it is functional.
The subject of series [7] is Klebsiella pneumoniae. The series can be described thus: In vitro for antibacterial activity against Klebsiella pneumoniae. In kind it is functional. The procedure, abridged:
as §1

Series [8] relates to Morganella morganii. Description: In vitro for antibacterial activity against Morganella morganii. In kind it is functional. Put shortly:
as §1

Series [9] is described as follows: Lethal dose was determined in OF1-strain female Swiss mice after intra venous administration of the drug. The settings on record: mouse, in vivo, iv.
Series [10] in a line: Lethal dose was determined in OF1-strain female Swiss mice after oral administration of the drug. The settings on record: mouse, in vivo.
Series [11] has as its system Pseudomonas aeruginosa. The series can be described thus: In vitro for antibacterial activity against Pseudomonas aeruginosa. In kind it is functional. The procedure, abridged:
as §1

Series [12] has as its system Pseudomonas aeruginosa. Description: animal or person. In kind it is functional. The settings on record: in Mus musculus, po, read-out: PD50.
For series [13], the system named is Proteus mirabilis. The series can be described thus: In vitro for antibacterial activity against Proteus mirabilis. Format: functional. Put shortly:
as §1

Series [14] concerns Staphylococcus. The series can be described thus: Compound was tested for […] against Staphylococcus aureus A 15090 after oral administration of drug in mice. In kind it is functional. The following applies: read-out: PD50. Put shortly: as §2
The subject of series [15] is Serratia marcescens. Description: In vitro for antibacterial activity against Serratia marcescens. In kind it is functional. Put shortly:
as §1

The subject of series [16] is Streptococcus pneumoniae. Description: Antibacterial activity against Streptococcus pneumoniae. Format: functional.
Series [17] concerns Staphylococcus aureus. The series can be described thus: Antibacterial activity against Staphylococcus aureus. Format: functional.
Series [18] concerns Streptococcus pneumoniae. Description: animal or person. Format: functional. The following applies: in Mus musculus, po, read-out: PD50.
Series [19] in a line: Partition coefficient (logD). The settings on record: octanol/water.
The species entered for series [20] is Mus musculus. The following applies: in vivo.
Series [21] in a line: in vivo. The following applies: mouse, plasma, T1/2.
Series [22] is described as follows: % dose recovered in mouse urine. The settings on record: % recovery.
Series [23] has as its system Staphylococcus aureus. The series can be described thus: animal or person. Format: functional. The settings on record: in Mus musculus, po, read-out: PD50.
A short description of series [24]: in vivo. The settings on record: mouse, plasma.

≈ marks a conversion by molar mass, not a printed value. Where “and” joins values, the source holds several entries; their conditions need not be identical. Equal entries are not always repeated. Bounds are passed on as bounds.

In [1], `NC1CCN(c2nc3c(cc2F)c(=O)c(C(=O)O)cn3-c2ccc(F)cc2F)C1` (configuration not stated) [TOSUFLOXACIN] gave a solubility of 20 µg/mL (≈ 49.5 µM). Besides, the MIC worked out at 1 µg/mL (≈ 2.47 µM) in [2]; 0.25 µg/mL (≈ 0.618 µM) in series [4]; 0.004 µg/mL (≈ 0.00989 µM) in [5]; 0.03 µg/mL (≈ 0.0742 µM) in series [6]; 0.016 µg/mL (≈ 0.0396 µM) in [7]; 0.06 µg/mL (≈ 0.148 µM) in series [8]. For the same compound, the MIC turned out to be 0.25 µg/mL (≈ 0.618 µM) in series [11]; 0.03 µg/mL (≈ 0.0742 µM) in series [13]; 0.13 µg/mL (≈ 0.322 µM) in series [15]; 0.06 µg/mL (≈ 0.148 µM) in series [16]; 0.016 µg/mL (≈ 0.0396 µM) in series [17]. The ED50 in series [3] was 1.8 mg/kg; in series [12], 2.9 mg/kg; in [14], 2.1 mg/kg; in [18] it was 11.4 mg/kg. The LD50 in [9] turned out to be 81 mg/kg; in series [10], 2500 mg/kg. In [19], this compound had a pH-dependent lipophilicity (logD) of 0.1. Moreover, the T1/2 in series [20] worked out at 1.38 h. In series [21], this compound returned a half-life of 2.4 h.
`O=C(O)c1cn(-c2ccc(F)cc2F)c2nc(N3CC4CC3CN4)c(F)cc2c1=O` (configuration not stated) returned a dose excreted in series [22] of 7%. In addition, the MIC stood at 1 µg/mL (≈ 2.4 µM) in series [2]; 0.5 µg/mL (≈ 1.2 µM) in [4]; 0.004 µg/mL (≈ 0.00961 µM) in series [5]; 0.016 µg/mL (≈ 0.0384 µM) in series [6]; 0.008 µg/mL (≈ 0.0192 µM) in [7]; 0.06 µg/mL (≈ 0.144 µM) in series [8]. In addition, the MIC in series [11] was 0.25 µg/mL (≈ 0.6 µM); in [13], 0.03 µg/mL (≈ 0.0721 µM); in series [15], 0.06 µg/mL (≈ 0.144 µM); in [16], 0.25 µg/mL (≈ 0.6 µM); in series [17], 0.016 µg/mL (≈ 0.0384 µM). Moreover, the values for the ED50 in [12] and in [23] were 2.7 mg/kg and 9.5 mg/kg, respectively. The compound also registered a T1/2 in series [20] of 1.48 h. In series [21], the half-life is 1.72 h.
On to `Cc1c(F)c(N2CC3CC2CN3)nc2c1c(=O)c(C(=O)O)cn2-c1ccc(F)cc1F` (configuration not stated), for which, in series [1], the concentration in solution (solubility) was 50 µg/mL (≈ 116 µM). In addition, the dose excreted in [22] was determined as 11%. In addition, the MIC came to 4 µg/mL (≈ 9.29 µM) in series [2]; 0.13 µg/mL (≈ 0.302 µM) in [4]; 0.008 µg/mL (≈ 0.0186 µM) in [5]; 0.03 µg/mL (≈ 0.0697 µM) in series [6]; 0.06 µg/mL (≈ 0.139 µM) in series [7]; 0.13 µg/mL (≈ 0.302 µM) in series [8]. Moreover, the MIC came to 0.5 µg/mL (≈ 1.16 µM) in [11]; 0.06 µg/mL (≈ 0.139 µM) in series [13]; 0.13 µg/mL (≈ 0.302 µM) in series [15]; 0.06 µg/mL (≈ 0.139 µM) in series [16]; 0.008 µg/mL (≈ 0.0186 µM) in series [17]. The ED50 came out at 1.6 mg/kg in series [12] and 0.7 mg/kg in [23]. This compound yielded a logD in series [19] of 0.59. Moreover, the T1/2 in series [20] amounted to 2.08 h. In series [24], this compound had a Cmax of 20000 ng/mL. This compound also displayed a half-life in [21] of 2.38 h.
As for `O=C(O)c1cn(C2CC2)c2cc(N3CCNCC3)c(F)cc2c1=O` [CIPROFLOXACIN], the MIC was found to be 4 µg/mL (≈ 12.1 µM) in series [2]; 0.5 µg/mL (≈ 1.51 µM) in series [4]; 0.06 µg/mL (≈ 0.181 µM) in series [7]; 0.03 µg/mL (≈ 0.0905 µM) in series [15]; 0.25 µg/mL (≈ 0.754 µM) in series [16]; 0.13 µg/mL (≈ 0.392 µM) in series [17]. Also, the ED50 is 1.2 mg/kg in series [3], 2.6 mg/kg in series [12], 8 mg/kg in [14] and above 50 mg/kg in [18].
Turning to `Cc1c(F)c(N2CCNCC2)nc2c1c(=O)c(C(=O)O)cn2C1CC1`, the dose excreted in [22] was determined as 12%. For the same compound, the MIC in series [2] turned out to be 32 µg/mL (≈ 92.4 µM); in series [4] it was 1 µg/mL (≈ 2.89 µM); in series [5], 0.008 µg/mL (≈ 0.0231 µM); in series [6], 0.03 µg/mL (≈ 0.0866 µM); in series [7], 0.02 µg/mL (≈ 0.0577 µM); in [8] it was 0.06 µg/mL (≈ 0.173 µM). Besides, the MIC in series [11] amounted to 0.5 µg/mL (≈ 1.44 µM); in [13], 0.13 µg/mL (≈ 0.375 µM); in series [15] it was 0.13 µg/mL (≈ 0.375 µM); in [16] it was 1 µg/mL (≈ 2.89 µM); in [17], 0.03 µg/mL (≈ 0.0866 µM). For the same compound, the ED50 in series [3] was 1.2 mg/kg; in [12] it was 5.6 mg/kg; in series [14], 9.6 mg/kg; in series [18] it was above 50 mg/kg. Besides, in series [20], the T1/2 is 2.73 h and 1.23 h.
With `Cc1c(F)c(N2CC[C@H](N)C2)nc2c1c(=O)c(C(=O)O)cn2-c1ccc(F)cc1F`, in [1], the solubility came out at 50 µg/mL (≈ 120 µM). Besides, the MIC in series [2] stood at 0.25 µg/mL (≈ 0.598 µM); in series [4], 0.06 µg/mL (≈ 0.143 µM); in series [5], 0.002 µg/mL (≈ 0.00478 µM); in series [6], 0.002 µg/mL (≈ 0.00478 µM); in series [7] it was 0.002 µg/mL (≈ 0.00478 µM); in [8], 0.03 µg/mL (≈ 0.0717 µM). In addition, the MIC was 0.25 µg/mL (≈ 0.598 µM) in [11]; 0.008 µg/mL (≈ 0.0191 µM) in series [13]; 0.03 µg/mL (≈ 0.0717 µM) in series [15]; 0.03 µg/mL (≈ 0.0717 µM) in series [16]; 0.002 µg/mL (≈ 0.00478 µM) in series [17]. In addition, the ED50 in series [3] turned out to be 1.8 mg/kg; in series [12], 2.2 mg/kg; in series [23] it was 1.7 mg/kg; in series [18] it was 7.9 mg/kg. In addition, the values for the LD50 in [9] and in [10] were 84 mg/kg and 2500 mg/kg, respectively. For the same compound, the logD in series [19] was 1.22.

The term solubility denotes the dissolved amount per volume that the medium holds. The low end stands for a poorly soluble substance, the high end for a readily soluble substance. By MIC is commonly meant the least concentration at which growth counts as inhibited. A word on the LD50: it is the dose at which mortality reaches 50%. One may read the logD as the decadic logarithm of the distribution of all forms, ionised or not, between an organic phase and buffer at a given pH. A lower logD goes with a more hydrophilic compound. What is called half-life is the time in which the quantity being followed falls by half. A higher half-life goes with slow loss. What is called Cmax is the highest concentration seen after dosing.
